SMILES strings stand for the structures. pIC50, pKi: −log10 of the molar value. Calls of active or inactive are those of the source. The calls are words filed in the database; no cut-off is given here.

Assay [1] addresses T1, Aldo-keto reductase family 1 member B1 (Homo sapiens, UniProt P15121). In words: Inhibition of human recombinant aldose reductase expressed in Escherichia coli BL21 (DE3) pLysS assessed as reduction in NADPH oxidation using L-idose as substrate.
In assay [2] the target is T2, Tyrosine-protein phosphatase non-receptor type 1 (Homo sapiens, UniProt P18031).
T2 sequence (P18031 whole entry): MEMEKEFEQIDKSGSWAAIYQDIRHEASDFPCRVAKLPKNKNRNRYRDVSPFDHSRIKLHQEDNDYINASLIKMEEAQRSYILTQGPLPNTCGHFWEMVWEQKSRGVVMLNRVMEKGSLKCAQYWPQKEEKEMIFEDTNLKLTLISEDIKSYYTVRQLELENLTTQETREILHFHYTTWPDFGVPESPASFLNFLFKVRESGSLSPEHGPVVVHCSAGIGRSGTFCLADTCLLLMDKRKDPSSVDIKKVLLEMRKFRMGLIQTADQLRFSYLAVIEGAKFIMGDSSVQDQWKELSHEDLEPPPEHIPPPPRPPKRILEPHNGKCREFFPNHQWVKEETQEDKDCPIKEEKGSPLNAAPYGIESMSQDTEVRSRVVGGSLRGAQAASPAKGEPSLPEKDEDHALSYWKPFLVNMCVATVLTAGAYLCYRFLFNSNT
Kind of assay: Inhibition of human full-length GST-fused PTP1B expressed in bacterial expression system using pNPP as substrate. The method, boiled down: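 Human recombinant PTP1B activity measured with p-nitrophenyl phosphate as substrate and sodium metavanadate as reference inhibitor. IC50 values are reported as mean ± S.E.M.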

Assay [3] has as its target T3, Tyrosine-protein phosphatase non-receptor type 1 (Homo sapiens) (UniProt P18031).
T3 sequence (whole entry): T2 sequence (P18031 whole entry)
Kind of assay: Inhibition of human full-length GST-fused PTP1B expressed in bacterial expression system at 300 uM using pNPP as substrate relative to control.

Assay [4] has as its target T1, Aldo-keto reductase family 1 member B1. Kind of assay: Reversible inhibition of human recombinant aldose reductase expressed in Escherichia coli BL21(DE3)pLysS assessed as enzyme activity recovery at 0.25 to 2 uM using L-idose as substrate relative to control. More on the design: scale not given: the % may be the effect or the level left.
Assay [5] concerns the target T2, Tyrosine-protein phosphatase non-receptor type 1. In words: Non-competitive inhibition of human full-length GST-fused PTP1B expressed in bacterial expression system assessed as dissociation constant of enzyme-inhibitor complex using pNPP as substrate by Michaelis-Menten plot analysis. The method, boiled down: (§1)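 Human recombinant PTP1B with pNPP, rates measured over varied substrate levels at inhibitor 0–30 µM (steps of 10 µM, or 0/3/6/9 µM). Double-reciprocal plots were drawn, and secondary plots of Km/Vmax versus inhibitor concentration were used. Data are mean ± S.E.M. (n = 3).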

Assay [6] addresses T1, Aldo-keto reductase family 1 member B1. In words: Uncompetitive inhibition of human recombinant aldose reductase expressed in Escherichia coli BL21(DE3)pLysS assessed as dissociation constant of enzyme-inhibitor complex using L-idose as substrate by Morrison's plot analysis. The method in brief:
(§2)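 Purified human AR (7 mU) activity was measured across inhibitor concentrations at L-idose 2.1, 3.1, 4.1, 8.3 and 16.6 mM. Data were fitted to the Morrison equation to give Ki app at each substrate level. Ki app versus substrate was then fitted by nonlinear regression to a general tight-binding inhibition model.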

Assay [7] has as its target T3, Tyrosine-protein phosphatase non-receptor type 1 (Homo sapiens). In words: Reversible inhibition of human full-length GST-fused PTP1B expressed in bacterial expression system using pNPP as substrate after 60 mins. The method, boiled down:
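PTP1B was preincubated with a saturating inhibitor concentration for 60 min at 37°C. The mixture was then diluted in assay buffer and residual pNPP-hydrolysing activity was measured.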

For assay [8], the target named is T2, Tyrosine-protein phosphatase non-receptor type 1. In words: Non-competitive inhibition of human full-length GST-fused PTP1B expressed in bacterial expression system assessed as dissociation constant of enzyme-inhibitor-substrate complex using pNPP as substrate by Michaelis-Menten plot analysis. The method, boiled down: as §1
Assay [9] addresses T1, Aldo-keto reductase family 1 member B1. In words: Uncompetitive inhibition of human recombinant aldose reductase expressed in Escherichia coli BL21(DE3)pLysS assessed as dissociation constant of enzyme-inhibitor-substrate complex using L-idose as substrate by Morrison's plot analysis. The method in brief: as §2
The target in assay [10] is T2, Tyrosine-protein phosphatase non-receptor type 1. In words: Mixed non-competitive inhibition of human full-length GST-fused PTP1B expressed in bacterial expression system assessed as assessed as dissociation constant of enzyme-inhibitor-substrate complex using pNPP as substrate by double reciprocal plot analysis. The method, boiled down: (§3)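 Human recombinant PTP1B with pNPP. Rates were measured over varied substrate levels at inhibitor 0, 2, 4 and 6 µM. […] Data are mean ± S.E.M. (n = 3).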

Assay [11] shares this target. Kind of assay: Mixed non-competitive inhibition of human full-length GST-fused PTP1B expressed in bacterial expression system assessed as assessed as dissociation constant of enzyme-inhibitor complex using pNPP as substrate by double reciprocal plot analysis. The method in brief: as §3

As to `O=C(O)CN1C(=O)/C(=C/c2cccc(OCc3ccccc3)c2)SC1=S`, the pIC50 in assay [1] was 7.28; in assay [2] it was 4.37.
The matching figures for `COc1cc(/C=C2\SC(=O)N(CC(=O)O)C2=O)ccc1OCc1ccccc1`: 6.49 and 3.82.
In turn, `NC(=O)COc1ccc(/C=C2\SC(=S)N(CC(=O)O)C2=O)cc1` had an inhibition in assay [3] of 10%. Besides, the negative-log IC50 (pIC50) in assay [1] is 6.71.
On to `O=C(O)CN1C(=O)S/C(=C\c2ccc(OCCc3ccccc3)cc2)C1=O`, for which the figures for the pIC50 in [1] and in [2] were 6.44 and 4.20, respectively.
With `COc1ccc(/C=C2\SC(=S)N(CC(=O)O)C2=O)cc1OCC(N)=O`, the values for the pIC50 in [1] and in assay [2] were 6.86 and 3.17, respectively.
For `O=C(O)CN1C(=O)/C(=C/c2ccc(OCCc3ccccc3)cc2)SC1=S` the same measures were 6.98 and 4.31.
As to `O=C(O)CN1C(=O)/C(=C/c2ccc(OCc3ccccc3)cc2)SC1=S`, the negative logarithm of the IC50 (pIC50) in [1] is 7.28; in assay [2] it was 4.25.
On to `O=C(O)CN1C(=O)/C(=C/c2ccc(Oc3ccccc3)cc2)SC1=S`, for which the pIC50 was 7.22 in [1] and 4.19 in assay [2].
Take `NC(=O)COc1cccc(/C=C2\SC(=S)N(CC(=O)O)C2=O)c1`: the results for the pIC50 in assay [1] and in assay [2] were 7.19 and 3.14, respectively.
Turning to `O=C(O)CN1C(=O)/C(=C/c2cccc(OCCc3ccccc3)c2)SC1=S`, the Activity in assay [4] is 70%. Moreover, the negative-log IC50 (pIC50) is 7.25 in assay [1] and 4.49 in [2]. Also, the pKi was 4.92 in [5], under 6.52 in [6], 4.92 in assay [8] and 8.21 in [9]. Besides, the inhibition result in assay [7] was “Active”.
Regarding `O=C(O)CN1C(=O)S/C(=C\c2cccc(OCCc3ccccc3)c2)C1=O`, the Activity in assay [4] was found to be 70%. For the same compound, the negative-log IC50 (pIC50) in assay [1] was 6.56; in [2] it was 4.91. Further, the pKi in [5] was 4.88; in [6], under 6.30; in assay [8], 4.88; in assay [9] it was 7.80. Also, in assay [7], the inhibition entry was “Active”.
As for `COc1cc(/C=C2\S/C(=N\c3ccccc3)N(CC(=O)O)C2=O)ccc1OCc1ccccc1`, the results for the pIC50 in assay [1] and in assay [2] were 5.85 and 4.97, respectively. Besides, the figures for the pKi in [10] and in assay [11] were 4.39 and 5.12, respectively.
Consider `COc1cc(/C=C2\SC(=S)N(CC(=O)O)C2=O)ccc1OCC(N)=O`, for which the negative logarithm of the IC50 (pIC50) was 6.64 in assay [1] and 3.42 in assay [2].
As for `O=C(O)CN1C(=O)/C(=C/c2cccc(Oc3ccccc3)c2)SC1=S`, the pIC50 in [1] is 7.60; in assay [2], 4.06.
Regarding `COc1cccc(/C=C2\SC(=S)N(CC(=O)O)C2=O)c1`, in assay [1], the pIC50 is 7.11.
For the compound `O=C(O)CN1C(=O)/C(=C/C=C/c2ccccc2)SC1=S`, the pIC50 in [1] was 6.90; in assay [2] it was 3.77.
For `COc1cc(/C=C2\SC(=S)N(CC(=O)O)C2=O)ccc1OCc1ccccc1` the same measures were 7.40 and 4.27.

Source of the values: ChEMBL document CHEMBL4325846, “An investigation on 4-thiazolidinone derivatives as dual inhibitors of aldose reductase and protein tyrosine phosphatase 1B, in the search for potential agents for the treatment of type 2 diabetes mellitus and its complications” (Bioorg Med Chem Lett, 2018).
